The target in data set [1] is T1, human sulfite oxidase (HSO, human SO) (Homo sapiens, UniProt P51687).
T1 sequence (P51687 80-545): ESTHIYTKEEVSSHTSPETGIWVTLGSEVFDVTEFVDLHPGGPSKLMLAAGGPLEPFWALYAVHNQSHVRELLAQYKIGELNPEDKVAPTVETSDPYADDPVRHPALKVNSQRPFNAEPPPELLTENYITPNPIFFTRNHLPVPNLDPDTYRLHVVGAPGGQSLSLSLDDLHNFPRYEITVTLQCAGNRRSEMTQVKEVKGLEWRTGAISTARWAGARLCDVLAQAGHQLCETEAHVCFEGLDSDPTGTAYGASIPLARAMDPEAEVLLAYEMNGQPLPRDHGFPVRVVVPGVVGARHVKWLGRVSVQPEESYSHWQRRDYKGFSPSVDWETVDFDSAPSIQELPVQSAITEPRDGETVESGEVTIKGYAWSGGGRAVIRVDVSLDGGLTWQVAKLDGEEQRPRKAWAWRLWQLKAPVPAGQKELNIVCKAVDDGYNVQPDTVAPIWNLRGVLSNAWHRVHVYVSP
In words: stopped-flow heme reduction. The class given is biochemical. Particulars: read-out: Kd^sulfite; pH 8.5, 25 °C, anaerobic, no cyt c. In short, it runs like this:
(§1)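 Recombinant enzyme expressed in E. coli TP1000 and purified. Anaerobic stopped-flow at 25 °C (dead-time <1.5 ms, 10 mm path), with argon-sparged solutions prepared in an anaerobic chamber. Enzyme at 0.3–0.8 μM was mixed with varied sulfite, no cyt c. Heme Soret change followed at 425 or 430 nm. Traces were fitted to single or double exponentials for kobs, then kobs versus sulfite fitted hyperbolically for kred and Kd.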

Data set [2] addresses T2, chicken sulfite oxidase (CSO, recombinant chicken SO) (Gallus gallus, UniProt P07850).
T2 sequence (P07850 1-459): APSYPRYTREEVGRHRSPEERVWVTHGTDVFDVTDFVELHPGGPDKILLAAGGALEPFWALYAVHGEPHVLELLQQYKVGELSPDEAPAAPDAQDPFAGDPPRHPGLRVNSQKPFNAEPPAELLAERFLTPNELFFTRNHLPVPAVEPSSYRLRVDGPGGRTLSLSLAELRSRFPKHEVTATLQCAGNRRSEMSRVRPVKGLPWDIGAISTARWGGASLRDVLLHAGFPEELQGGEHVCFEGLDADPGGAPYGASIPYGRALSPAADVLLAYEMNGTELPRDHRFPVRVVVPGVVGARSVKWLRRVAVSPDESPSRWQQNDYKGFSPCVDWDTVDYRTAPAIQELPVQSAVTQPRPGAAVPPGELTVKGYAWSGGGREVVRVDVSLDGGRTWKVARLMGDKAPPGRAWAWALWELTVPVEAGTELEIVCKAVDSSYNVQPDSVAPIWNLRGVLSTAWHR
In words: steady-state cytochrome c reduction at […] nm. Conditions: read-out: Km^sulfite; pH 8.5, 25 °C, horse heart cyt c. The format is biochemical.

Data set [3] addresses T3, human sulfite oxidase (HSO, human SO) (Homo sapiens, UniProt P51687, R529M).
T3 sequence (P51687 80-545 R529M): T1 sequence (P51687 80-545) with R450M
In words: stopped-flow heme reduction. The format is biochemical. Particulars: read-out: Kd^sulfite; pH 8.5, 25 °C, anaerobic, no cyt c. Put shortly:
as §1

The target in data set [4] is T4, human sulfite oxidase (HSO, human SO) (Homo sapiens, UniProt P51687, R529Q).
T4 sequence (P51687 80-545 R529Q): T1 sequence (P51687 80-545) with R450Q
In words: stopped-flow heme reduction. The class given is biochemical. Particulars: read-out: Kd^sulfite; pH 8.5, 25 °C, anaerobic, no cyt c. Put shortly:
as §1

Substrate in data set [5]: O=S(O)O
In words: purified protein. The class given is biochemical, Homo sapiens. Conditions: pH 8.5, 25 °C, horse heart cyt c.

Substrate in data set [6]: O=[N+]([O-])O
In words: purified protein. Conditions: pH 8.5, 25 °C, anaerobic, dithionite-reduced methyl viologen. The class given is biochemical, Homo sapiens.

Substitutions are numbered along the chain they refer to. In names and notes the source's numbering stands.

In general, Kd refers to the free concentration of one partner at which half of the binding sites on the other are occupied at equilibrium, for simple one-to-one binding. A word on the Km: it is the substrate concentration at which the rate is half of its maximum. A word on the kcat: it is the maximal rate divided by the concentration of active sites.

Regarding `O=S(O)O` [sulfite], the Kd was 6.72 µM in data set [1], 73.4 µM in data set [3] and 227 µM in data set [4]. Besides, the Km in data set [2] was 8.53 µM.

B1: human sulfite oxidase (HSO, human SO) (Homo sapiens; V531M) (protein)
chain: T1 sequence (P51687 80-545) with V452M
On to B1, for which, in “purified protein [5]”, the Km was found to be 3.54 µM and the kcat stood at 15.8 s⁻¹.

B2: human sulfite oxidase (HSO, human SO) (Homo sapiens; R529M/Y400N) (protein)
chain: T1 sequence (P51687 80-545) with Y321N, R450M
For the molecule B2, in the data set “purified protein [5]”, the Km worked out at 42990 µM and the kcat came out at 1.42 s⁻¹.

B3: human sulfite oxidase (HSO, human SO) (Homo sapiens; Y400N) (protein)
chain: T1 sequence (P51687 80-545) with Y321N
As to B3, in the data set “purified protein [5]”, the Km came out at 850 µM and the kcat was 16.91 s⁻¹.

B4: human sulfite oxidase (HSO, human SO) (Homo sapiens) (protein)
chain: T1 sequence (P51687 80-545)
Turning to B4, in “purified protein [6]”, the Km worked out at 43000 µM and the kcat was < 0.1 s⁻¹. Further, in “purified protein [5]”, the Km came out at 8.25 µM and the kcat is 26.9 s⁻¹.

Source of the values: article PMC3282045 (Biochemistry, 2012).
